{"source": "ChEMBL document CHEMBL4715736", "about": "“Identification of anticancer agents based on the thieno[2,3-b]pyridine and 1H-pyrazole molecular scaffolds” (2016)", "data": [{"system": "OVCAR-3", "assay": "Growth inhibition of human OVCAR-3 cells assessed as cell growth at 0.01 uM incubated for 48 hrs by sulforhodamine B assay relative to control", "assay_type": "functional", "conditions": "read-out: Activity", "units": {"growth at 0.01 µM": "%"}, "values": [{"molecule": "CCc1cccc(C)c1NC(=O)c1sc2nc3c(cc2c1N)C(=O)CCC3", "growth at 0.01 µM": 101}]}, {"system": "SR", "assay": "Growth inhibition of human SR cells assessed as cell growth at 1 uM incubated for 48 hrs by sulforhodamine B assay relative to control", "assay_type": "functional", "conditions": "read-out: Activity", "units": {"growth at 1 µM": "%"}, "values": [{"molecule": "CCc1cccc(C)c1NC(=O)c1sc2nc3c(cc2c1N)C(=O)CCC3", "growth at 1 µM": 17}]}, {"system": "HOP-62", "assay": "Growth inhibition of human HOP-62 cells assessed as cell growth at 0.01 uM incubated for 48 hrs by sulforhodamine B assay relative to control", "assay_type": "functional", "conditions": "read-out: Activity", "units": {"growth at 0.01 µM": "%"}, "values": [{"molecule": "CCc1cccc(C)c1NC(=O)c1sc2nc3c(cc2c1N)C(=O)CCC3", "growth at 0.01 µM": 94}]}, {"system": "SF-539", "assay": "Growth inhibition of human SF-539 cells assessed as cell growth at 1 uM incubated for 48 hrs by sulforhodamine B assay relative to control", "assay_type": "functional", "conditions": "read-out: Activity", "units": {"growth at 1 µM": "%"}, "values": [{"molecule": "CCc1cccc(C)c1NC(=O)c1sc2nc3c(cc2c1N)C(=O)CCC3", "growth at 1 µM": 8}]}, {"system": "MOLT-4", "assay": "Growth inhibition of human MOLT-4 cells assessed as cell growth at 100 uM incubated for 48 hrs by sulforhodamine B assay relative to control", "assay_type": "functional", "conditions": "read-out: Activity", "units": {"growth at 100 µM": "%"}, "values": [{"molecule": "CCc1cccc(C)c1NC(=O)c1sc2nc3c(cc2c1N)C(=O)CCC3", "growth at 100 µM": -9}]}, {"system": "Hs-578T", "assay": "Growth inhibition of human Hs-578T cells assessed as cell growth at 100 uM incubated for 48 hrs by sulforhodamine B assay relative to control", "assay_type": "functional", "conditions": "read-out: Activity", "units": {"growth at 100 µM": "%"}, "values": [{"molecule": "CCc1cccc(C)c1NC(=O)c1sc2nc3c(cc2c1N)C(=O)CCC3", "growth at 100 µM": 17}]}, {"system": "SF-268", "assay": "Growth inhibition of human SF-268 cells assessed as cell growth at 0.01 uM incubated for 48 hrs by sulforhodamine B assay relative to control", "assay_type": "functional", "conditions": "read-out: Activity", "units": {"growth at 0.01 µM": "%"}, "values": [{"molecule": "CCc1cccc(C)c1NC(=O)c1sc2nc3c(cc2c1N)C(=O)CCC3", "growth at 0.01 µM": 97}]}, {"system": "U-251", "assay": "Growth inhibition of human U-251 cells assessed as cell growth at 100 uM incubated for 48 hrs by sulforhodamine B assay relative to control", "assay_type": "functional", "conditions": "read-out: Activity", "units": {"growth at 100 µM": "%"}, "values": [{"molecule": "CCc1cccc(C)c1NC(=O)c1sc2nc3c(cc2c1N)C(=O)CCC3", "growth at 100 µM": 4}]}, {"system": "SF-295", "assay": "Growth inhibition of human SF-295 cells assessed as cell growth at 1 uM incubated for 48 hrs by sulforhodamine B assay relative to control", "assay_type": "functional", "conditions": "read-out: Activity", "units": {"growth at 1 µM": "%"}, "values": [{"molecule": "CCc1cccc(C)c1NC(=O)c1sc2nc3c(cc2c1N)C(=O)CCC3", "growth at 1 µM": 5}]}, {"system": "MOLT-4", "assay": "Growth inhibition of human MOLT-4 cells assessed as cell growth at 1 uM incubated for 48 hrs by sulforhodamine B assay relative to control", "assay_type": "functional", "conditions": "read-out: Activity", "units": {"growth at 1 µM": "%"}, "values": [{"molecule": "CCc1cccc(C)c1NC(=O)c1sc2nc3c(cc2c1N)C(=O)CCC3", "growth at 1 µM": 67}]}, {"system": "PC-3", "assay": "(§1) Growth inhibition of human PC-3 cells incubated for 48 hrs by sulforhodamine B assay", "assay_type": "functional", "conditions": "not given", "method_in_brief": "(§2)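 NCI DTP 60-line human tumour panel. Dose-response curves were run only for ligands active in the initial 10 µM screen. GI50 (concentration giving 50% of maximal inhibition of proliferation) and TGI (concentration giving total growth inhibition) were derived from these curves.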", "units": {"GI50": "µM", "TGI": "µM"}, "values": [{"molecule": "CCc1cccc(C)c1NC(=O)c1sc2nc3c(cc2c1N)C(=O)CCC3", "GI50": 0.454, "TGI": "> 100"}]}, {"system": "PC-3", "assay": "as §1", "assay_type": "functional", "conditions": "read-out: LC50 (the source's name)", "method_in_brief": "as §2", "units": {"CC50": "µM"}, "values": [{"molecule": "CCc1cccc(C)c1NC(=O)c1sc2nc3c(cc2c1N)C(=O)CCC3", "CC50": "> 100"}]}, {"system": "MDA-MB-231", "assay": "Growth inhibition of human MDA-MB-231 cells assessed as cell growth at 1 uM incubated for 48 hrs by sulforhodamine B assay relative to control", "assay_type": "functional", "conditions": "read-out: Activity", "units": {"growth at 1 µM": "%"}, "values": [{"molecule": "CCc1cccc(C)c1NC(=O)c1sc2nc3c(cc2c1N)C(=O)CCC3", "growth at 1 µM": 51}]}, {"system": "Hs-578T", "assay": "Growth inhibition of human Hs-578T cells assessed as cell growth at 0.1 uM incubated for 48 hrs by sulforhodamine B assay relative to control", "assay_type": "functional", "conditions": "read-out: Activity", "units": {"growth at 0.1 µM": "%"}, "values": [{"molecule": "CCc1cccc(C)c1NC(=O)c1sc2nc3c(cc2c1N)C(=O)CCC3", "growth at 0.1 µM": 90}]}, {"system": "ACHN", "assay": "Growth inhibition of human ACHN cells assessed as cell growth at 0.1 uM incubated for 48 hrs by sulforhodamine B assay relative to control", "assay_type": "functional", "conditions": "read-out: Activity", "units": {"growth at 0.1 µM": "%"}, "values": [{"molecule": "CCc1cccc(C)c1NC(=O)c1sc2nc3c(cc2c1N)C(=O)CCC3", "growth at 0.1 µM": 97}]}, {"system": "OVCAR-4", "assay": "Growth inhibition of human OVCAR-4 cells assessed as cell growth at 0.01 uM incubated for 48 hrs by sulforhodamine B assay relative to control", "assay_type": "functional", "conditions": "read-out: Activity", "units": {"growth at 0.01 µM": "%"}, "values": [{"molecule": "CCc1cccc(C)c1NC(=O)c1sc2nc3c(cc2c1N)C(=O)CCC3", "growth at 0.01 µM": 89}]}, {"system": "NCI-H23", "assay": "Growth inhibition of human NCI-H23 cells incubated for 48 hrs by sulforhodamine B assay", "assay_type": "functional", "conditions": "not given", "method_in_brief": "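NCI60 panel at the NCI Developmental Therapeutics Program. Only compounds active in the 10 µM screen went to dose-response testing. GI50, the concentration giving 50% of maximal inhibition of proliferation, and TGI, the concentration giving total growth inhibition, were derived from the dose-response curves.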", "units": {"GI50": "µM", "LC50 (50% lethal concentration)": "µM", "TGI": "µM"}, "values": [{"molecule": "CCc1cccc(C)c1NC(=O)c1sc2nc3c(cc2c1N)C(=O)CCC3", "GI50": 0.733, "LC50 (50% lethal concentration)": "> 100", "TGI": "> 100"}]}, {"system": "NCI-H460", "assay": "Growth inhibition of human NCI-H460 cells assessed as cell growth at 0.1 uM incubated for 48 hrs by sulforhodamine B assay relative to control", "assay_type": "functional", "conditions": "read-out: Activity", "units": {"growth at 0.1 µM": "%"}, "values": [{"molecule": "CCc1cccc(C)c1NC(=O)c1sc2nc3c(cc2c1N)C(=O)CCC3", "growth at 0.1 µM": 100}]}, {"system": "CCRF-CEM", "assay": "Growth inhibition of human CCRF-CEM cells assessed as cell growth at 0.1 uM incubated for 48 hrs by sulforhodamine B assay relative to control", "assay_type": "functional", "conditions": "read-out: Activity", "method_in_brief": "(§3)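 NCI Developmental Therapeutics Program NCI60 panel. Compounds that were active in the 10 µM one-dose screen went on to dose–response testing. Growth at each concentration is expressed relative to untreated control (100%). GI50 (concentration giving 50% of maximal inhibition of proliferation) and TGI (concentration giving total growth inhibition) were derived from the curves.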", "units": {"growth at 0.1 µM": "%"}, "values": [{"molecule": "CCc1cccc(C)c1NC(=O)c1sc2nc3c(cc2c1N)C(=O)CCC3", "growth at 0.1 µM": 90}]}, {"system": "MDA-MB-468", "assay": "Growth inhibition of human MDA-MB-468 cells assessed as cell growth at 0.01 uM incubated for 48 hrs by sulforhodamine B assay relative to control", "assay_type": "functional", "conditions": "read-out: Activity", "units": {"growth at 0.01 µM": "%"}, "values": [{"molecule": "CCc1cccc(C)c1NC(=O)c1sc2nc3c(cc2c1N)C(=O)CCC3", "growth at 0.01 µM": 91}]}, {"system": "HCT-15", "assay": "Growth inhibition of human HCT-15 cells assessed as cell growth at 1 uM incubated for 48 hrs by sulforhodamine B assay relative to control", "assay_type": "functional", "conditions": "read-out: Activity", "units": {"growth at 1 µM": "%"}, "values": [{"molecule": "CCc1cccc(C)c1NC(=O)c1sc2nc3c(cc2c1N)C(=O)CCC3", "growth at 1 µM": 29}]}, {"system": "A549", "assay": "Growth inhibition of human A549/ATCC cells assessed as cell growth at 0.01 uM incubated for 48 hrs by sulforhodamine B assay relative to control", "assay_type": "functional", "conditions": "read-out: Activity", "method_in_brief": "as §3", "units": {"growth at 0.01 µM": "%"}, "values": [{"molecule": "CCc1cccc(C)c1NC(=O)c1sc2nc3c(cc2c1N)C(=O)CCC3", "growth at 0.01 µM": 96}]}, {"system": "RPMI-8226", "assay": "Growth inhibition of human RPMI-8226 cells incubated for 48 hrs by sulforhodamine B assay", "assay_type": "functional", "conditions": "not given", "method_in_brief": "as §2", "units": {"GI50": "µM", "LC50": "µM", "TGI": "µM"}, "values": [{"molecule": "CCc1cccc(C)c1NC(=O)c1sc2nc3c(cc2c1N)C(=O)CCC3", "GI50": 0.0141, "LC50": "> 100", "TGI": "≥ 100"}]}, {"system": "SK-MEL-5", "assay": "Growth inhibition of human SK-MEL-5 cells incubated for 48 hrs by sulforhodamine B assay", "assay_type": "functional", "conditions": "not given", "method_in_brief": "as §2", "units": {"GI50": "µM", "LC50": "µM", "TGI": "µM"}, "values": [{"molecule": "CCc1cccc(C)c1NC(=O)c1sc2nc3c(cc2c1N)C(=O)CCC3", "GI50": 0.294, "LC50": 39, "TGI": 151}]}, {"system": "786-0", "assay": "Growth inhibition of human 786-0 cells assessed as cell growth at 100 uM incubated for 48 hrs by sulforhodamine B assay relative to control", "assay_type": "functional", "conditions": "read-out: Activity", "units": {"growth at 100 µM": "%"}, "values": [{"molecule": "CCc1cccc(C)c1NC(=O)c1sc2nc3c(cc2c1N)C(=O)CCC3", "growth at 100 µM": 11}]}, {"system": "NCI/ADR-RES", "assay": "Growth inhibition of human NCI/ADR-RES cells assessed as cell growth at 1 uM incubated for 48 hrs by sulforhodamine B assay relative to control", "assay_type": "functional", "conditions": "read-out: Activity", "units": {"growth at 1 µM": "%"}, "values": [{"molecule": "CCc1cccc(C)c1NC(=O)c1sc2nc3c(cc2c1N)C(=O)CCC3", "growth at 1 µM": 33}]}, {"system": "UO-31", "assay": "Growth inhibition of human UO-31 cells assessed as cell growth at 0.01 uM incubated for 48 hrs by sulforhodamine B assay relative to control", "assay_type": "functional", "conditions": "read-out: Activity", "units": {"growth at 0.01 µM": "%"}, "values": [{"molecule": "CCc1cccc(C)c1NC(=O)c1sc2nc3c(cc2c1N)C(=O)CCC3", "growth at 0.01 µM": 86}]}, {"system": "IGROV-1", "assay": "Growth inhibition of human IGROV-1 cells assessed as cell growth at 1 uM incubated for 48 hrs by sulforhodamine B assay relative to control", "assay_type": "functional", "conditions": "read-out: Activity", "units": {"growth at 1 µM": "%"}, "values": [{"molecule": "CCc1cccc(C)c1NC(=O)c1sc2nc3c(cc2c1N)C(=O)CCC3", "growth at 1 µM": 59}]}, {"system": "M14", "assay": "Growth inhibition of human M14 cells assessed as cell growth at 0.01 uM incubated for 48 hrs by sulforhodamine B assay relative to control", "assay_type": "functional", "conditions": "read-out: Activity", "units": {"growth at 0.01 µM": "%"}, "values": [{"molecule": "CCc1cccc(C)c1NC(=O)c1sc2nc3c(cc2c1N)C(=O)CCC3", "growth at 0.01 µM": 96}]}, {"system": "DU-145", "assay": "Growth inhibition of human DU-145 cells assessed as cell growth at 0.01 uM incubated for 48 hrs by sulforhodamine B assay relative to control", "assay_type": "functional", "conditions": "read-out: Activity", "method_in_brief": "as §3", "units": {"growth at 0.01 µM": "%"}, "values": [{"molecule": "CCc1cccc(C)c1NC(=O)c1sc2nc3c(cc2c1N)C(=O)CCC3", "growth at 0.01 µM": 101}]}]}
